The subject of this series is MS2 coat protein. The experiment in a line: apparent Kd, MS2 coat protein; higher = weaker binding; RNA-MaP array; FMN 200 µM where present. Summed up:
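Each design was made on Illumina sequencing-chip clusters by stalled E. coli RNA polymerase and titrated with SNAP-549-labelled MS2 coat protein from 0.7 or 1.5 nM, doubling to 3 µM, in the absence and then the presence of constant ligand. The buffer was 100 mM Tris-HCl pH 7.5, 80 mM KCl, 4 mM MgCl2, BSA, DTT, yeast tRNA and Tween-20. The apparent Kd is the median of filtered per-cluster fits of binding curves, with green signal normalised to red-channel RNA signal and control-cluster median Fmax.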

[1] abbreviates: designed as: OFF switch for flavin mononucleotide, no ligand.
Setting [2] is: ligand present: flavin mononucleotide, designed as: OFF switch for flavin mononucleotide.
[3] abbreviates: designed as: ON switch for flavin mononucleotide, no ligand.
[4] abbreviates: ligand present: flavin mononucleotide, designed as: ON switch for flavin mononucleotide.

In general, apparent Kd refers to a dissociation constant that holds for the conditions of the assay. Turning to “CGAUAGGACAGAGGAUAUACACAUGAGGAUCACCCAUGUGAUUACAACGCGUAAGCUCCAAACAUGUAGAAGGCUGUCCUAUCG”, the “apparent Kd” value is 17.6 nM under setting [1] and 20.6 nM under setting [2].
The like results for “GAUGGAAUAGUCAGGAUAUAAACGUCAGGAUAUGUUUAGAAGGGACAUGAGGAUCACCCAUGUUAAGAUAUGGU” were, in that order, 29.9 nM and 87.6 nM.
For “UUCCUGUCAGGAUAUGACUAGAUGCACGAAAGUGUUUUUAGUUAGAAGGGACAUGAGGAUCACCCAUGUAGUCC”, in that order: 24.1 nM and 40 nM.
Take “UGUUGUAUUACAGGAUAUCUAGUAUUUUUAUCUAGAGAAGGGUAUUCACAUGAGGAUCACCCAUGUAUAUACGAGGAAGUUGUG”: the “apparent Kd” value was found to be 33.1 nM under setting [3] and 33.2 nM under setting [4].
For the sequence “CGAUAUUAUGUCAGGAUAUACAUUGCGAAAGCAAUGUAGAAGGGACAUGAGGAUCACCCAUGUUCCUACUAUCG”, the “apparent Kd” value is 12.3 nM under setting [1] and 15.7 nM under setting [2].
With “GAAUUCGCAUGAGGAUAUGCACUCAUUUCAUGUGCAGAAGGUAUAUCAUUAGACAUGAGGAUCACCCAUGUAUUGGUCAUUAAA”, the “apparent Kd” value was determined as 15.8 nM under setting [3] and 13.9 nM under setting [4].
“CGCUGGUGACAGCAUCCAUCAAAACAUGAGGAUCACCCAUGUAGAAGGCUGUACGGUUACCGUACAGAGGAUAUACAAUGAUGU”: the “apparent Kd” value is, setting by setting: under setting [1], 16 nM; under setting [2], 27.2 nM.
As to “UUUAUGUGAGGAUAUAGUACUCCUUCUAUUAUUAUUGAGUACUAGAAGGCACAUGAGGAUCACCCAUGUAGUAC”, the “apparent Kd” value under setting [1] is 30 nM and the “apparent Kd” value under setting [2] was 48.3 nM.
The like results for “AAAAAGUCAGGAUAUACAUGAGGAUCACCCAUGUAAAAAAAAGGGAAAAAAAAAAAGGGUAGAAGGGACGAAAA” were, in that order, 37.8 nM and 33 nM.
On to “AACGAUCUAGGAUAUACAUGAGGAUCACCCAUGUAAGAGCCCAAACCAGGCUCCCUCUGUAGAAGGAGGUCAAA”, for which, under setting [2], the “apparent Kd” value was 50.9 nM.
“GACUGCUGAGGAUAUACAUGAGGAUCACCCAUGUGCUUCAGUAUCGAAAGAUACAUUGGUAGAAGGUAGUAGUC”: the “apparent Kd” value turned out to be 11.8 nM under setting [1] and 20.8 nM under setting [2].
As to “GAGCUAUGAGGAUAUGCAUAUAUGCGGUUUCGUGUGGUACUACAUGAGGAUCACCCAUGUAGAAGGCGUGGCUG”, the “apparent Kd” value by setting is: under setting [1], 17.2 nM; under setting [2], 17 nM.
In the case of “CCGGAAAUGGAGGAUAUCGUAUCGGAUACGAUACGAGAAGGCUAUACAUGAGGAUCACCCAUGUGUCCUACCGG”, the “apparent Kd” value under setting [1] was found to be 12.6 nM and the “apparent Kd” value under setting [2] came out at 20.1 nM.
Turning to “UUAUUUAUGCAAGGAUAUCAAUUAUAUAGACGUCCUACAUGAGGAUCACCCAUGUUUAGUUUUUUUGAGAAGGUGCAUUGUCGG”, the “apparent Kd” value is 43.1 nM under setting [3] and 31.1 nM under setting [4].
For “AUUGUGUGAGGAUAUUAAUAGUAAAUGAAUAGAAUUGUGAUUGAGAAGGCACAUGAGGAUCACCCAUGUUCCUU”, the “apparent Kd” value is, setting by setting: under setting [1], 19 nM; under setting [2], 17.4 nM.
“UUGGACGUCGUAGGAUAUGUAGGAUAUUCCUACAUGAGGAUCACCCAUGUUGACAUGGAAGAAGGACUGAAGGACGAUGUCCAU”: the “apparent Kd” value reads like this: under setting [3], 763 nM; under setting [4], 22.9 nM.
Turning to “AGUGUUGGAGGAUAUACAUGAGGAUCACCCAUGUACAUCACACAGUAUAUGAAACCAUGUAGAAGGCCAAUACA”, the “apparent Kd” value runs as follows: under setting [1], 55.8 nM; under setting [2], 73.8 nM.
“GGAUCCAUCACAGGAUAUGCUGGACUUUGUCCAGCAGAAGGGUGAACAUGAGGAUCACCCAUGUAAAAGGAUCCUAUAUUUAAU”: the “apparent Kd” value under setting [3] came to 124 nM and the “apparent Kd” value under setting [4] stood at 24.9 nM.
As to “UGCAUGUAAGGAUAUGCAUCCGCCGACGUCCCGGCGGCACAGCAGAAGGUACAUGAGGAUCACCCAUGUGUCCC”, the “apparent Kd” value under setting [1] turned out to be 28.8 nM and the “apparent Kd” value under setting [2] turned out to be 155 nM.
Turning to “AAGAAGUCAGGAUAUGCAUGGCGGGACUUGCGUCGUGGCGUGCAGAAGGGACAUGAGGAUCACCCAUGUAAAGA”, the “apparent Kd” value runs as follows: under setting [1], 49.4 nM; under setting [2], 41.7 nM.
For “UCAGGCUUCGAGAAGGACAUGAGGAUCACCCAUGUGCGUGUAAAACAGCCAAAAGGCUGCAUCAUGUAGGAUAUCGGAGUCUGC”, in that order: 279 nM and 192 nM.
In the case of “AGCUACGUUUCGUAGCAGUGUCAUCGAGAAGGCUCAUAAACAUGAGGAUCACCCAUGUAUUCAUGGGAGGAUAUCGAUGAUACA”, the “apparent Kd” value under setting [3] came to 32.2 nM and the “apparent Kd” value under setting [4] was determined as 6.04 nM.
For the sequence “AUAAAUGAUGAGGAUAUCACUAGCGAUAGCUAGUGAGAAGGCAUCACAUGAGGAUCACCCAUGUGCUCCAAUAA”, the “apparent Kd” value by setting is: under setting [1], 115 nM; under setting [2], 486 nM.
For “CGGUCUUGCAACUAUUUGUUUCACAUGAGGAUCACCCAUGUCAGAAGGAGGUGCGUCUAUUAGACCUAGGAUAUGACGUGUAAG”, in that order: 15.5 nM and 26 nM.
The like results for “UAUAUAUAGUAAGGAUAUGUAUAUAUGUUAUAAACAGAAGGUACUGACAUGAGGAUCACCCAUGUUUUAGUGUGGGCAUGUAGA” were, in that order, 66.2 nM and 96 nM.
For “UCUGGUCGAGGAUAUACAAUCGUGCUUCGGCACGUAAGAUCACAUGAGGAUCACCCAUGUAGAAGGUGACCAGA”, in that order: 27.1 nM and 131 nM.
In the case of “AUAUUUAUUUAGAAGGACAUGAGGAUCACCCAUGUCGCUGGGCGCGGGAAACCGUGCCCGGCCAUGUAGGAUAUAGAUAGAUAU”, the “apparent Kd” value by setting is: under setting [1], 8.78 nM; under setting [2], 9.88 nM.
For “CGAAAAUUUCAGAAGGACCAAUUCCACAUGAGGAUCACCCAUGUCGAUGGUAGGAUAUGGAGUUGUGGACAGGGUGGAUGUUCC”, the “apparent Kd” value by setting is: under setting [3], 122 nM; under setting [4], 12.6 nM.
The like results for “AGUUUUGUACAUGAGGAUCACCCAUGUUAAUAUGUGGUAGUCAGAAGGCAUUGUUAGUGUUUAUAUGAGGAUAUGAUUAGGCAG” were, in that order, 46.6 nM and 24.6 nM.
Take “UUAAAUCGAAACAUGAGGAUCACCCAUGUGUUGUAAUUAACAUAGGAUAUGUAUAUACUUUUUAAAUAGAAGGAUGAUAAUACU”: the “apparent Kd” value is, setting by setting: under setting [3], 16.1 nM; under setting [4], 11.6 nM.
Consider “GUGGUCAGACAUGAGGAUCACCCAUGUGGAAUAAAUAACACACAGGAUAUCAAAUAUAAAAUAUAUGAGAAGGGUGGAUUGGUG”, for which the “apparent Kd” value under setting [4] was determined as 224 nM.
Regarding “AAGAAGUCAGGAUAUCCAUGGCGGCACUUGCGUGGUGGCGUGGAGAAGGGACAUGAGGAUCACCCAUGUAAAGU”, the “apparent Kd” value by setting is: under setting [1], 49 nM; under setting [2], 44.6 nM.
Take “AAUGUGUGUCGAGGAUAUAUAACAUGACAACAAACACAUACAUGAGGAUCACCCAUGUCCCAUGUAUAGAAGGCGAUGUGUGUG”: the “apparent Kd” value is, setting by setting: under setting [3], 219 nM; under setting [4], 434 nM.
With “AUUAUAAAGUCAGGAUAUCGGUUUAUAAUAUUACGAGAAGGGACAUGAGGAUCACCCAUGUAUUAACACUACUAUGUCAACUAA”, the “apparent Kd” value was determined as 46.6 nM under setting [1] and 43.4 nM under setting [2].
As for “AGUCUGUGGCAACUAUCCUCACAUGAGGAUCACCCAUGUAGGGAGGAUAUGCAUUUAAAGAAGUGGCAGAAGGCCCUACACGGA”, the “apparent Kd” value under setting [1] stood at 83.2 nM and the “apparent Kd” value under setting [2] was found to be 32.1 nM.
For “AAGAAGAACGCAGGAUAUCUCACCCAUGUAAGAAGAGAAGGGCGACAUGAGGAUCACCCAUGUCAACAUGAGGAUCACCCAUGU”, in that order: 59.6 nM and 88.9 nM.
As to “UUUAUAUGAGGAUAUCCGAGGAGCCACAUGAGGAUCACCCAUGUCGUCUUUUGUGAUAGUGGAGAAGGUGUGUCAG”, the “apparent Kd” value worked out at 27.7 nM under setting [1] and 31.6 nM under setting [2].
Take “UUAUUUAUACAAGGAUAUCAAUUAUAUACACAUCCUACAUGAGGAUCACCCAUGUUUUAUUUUUUUGAGAAGGUGUAUUGUGGG”: the “apparent Kd” value under setting [3] turned out to be 92.3 nM and the “apparent Kd” value under setting [4] is 109 nM.
For “UGGAUCAAUACAGGAUAUGGUGACGCACAUGAGGAUCACCCAUGUCCGCAGCGUGCUCAGCACGCCCAGAAGGGUAUUGACUCG”, in that order: 731 nM and 88.8 nM.
For the sequence “CGAAACAACACAACGAAGCAGGUACCAGAAGGGACGGCGUCACAUGAGGAUCACCCAUGUUGCAGUCAGGAUAUGGGCCAUCCU”, the “apparent Kd” value reads like this: under setting [3], 33.1 nM; under setting [4], 6.95 nM.
For “AAGGAGUCAGGAUAUGCUGCUCGUCACUUGCGUGAUGAGUAGCAGAAGGGACAUGAGGAUCACCCAUGUAAAGA”, the “apparent Kd” value was 51.2 nM under setting [1] and 61.4 nM under setting [2].
The like results for “AAAUAUAAUGAGGAUAUCGUACUGGAUAUAGUGCGAGAAGGCAUUACAUGAGGAUCACCCAUGUUUUGUUGGGA” were, in that order, 30.8 nM and 89.5 nM.
“UCAUACAUUCGAGGAUAUCGGUGAGAAAUCUUUCGAGAAGGCGAUUCAUGAUUUAUUAUCCUGGACAUGAGGAUCACCCAUGUA”: the “apparent Kd” value under setting [3] was determined as 85.3 nM and the “apparent Kd” value under setting [4] turned out to be 65.5 nM.
Consider “CCGUAGAGAGGAUAUACAUGAGGAUCACCCAUGUGACAUCGAACGAUGUCGCCUAGUCGUAGAAGGUUCAAACG”, for which the “apparent Kd” value amounted to 25.4 nM under setting [1] and 24.8 nM under setting [2].
As to “UCUCGUUUCGCAGGAUAUGCUGGUCGGUCAUAAACCGGCCACAUGAGGAUCACCCAUGUGCCACAGCAGAAGGGUGACACUAGA”, the “apparent Kd” value reads like this: under setting [3], 543 nM; under setting [4], 59 nM.
On to “CAGUACAGAGGAUAUACAUGAGGAUCACCCAUGUGUUUCAGCUAGGAGACUAGCGAAAGUAGAAGGCUGUACUG”, for which the “apparent Kd” value under setting [1] was found to be 9.57 nM and the “apparent Kd” value under setting [2] worked out at 25.1 nM.
For “AGUCAUACAGGAUAUACAUGAGGAUCACCCAUGUAAAUCCUAAAAAGAAAAACCUCUUGUAGAAGGGUAUGACA”, in that order: 14.3 nM and 16.3 nM.
For “AGAAACUACGAGAAGGACAAAAAAGGUGCCGCAAACAUGAGGAUCACCCAUGUAGGAUAUCGUAGUUUCAGGAUCGUGAGAUCA”, in that order: 16.5 nM and 98.3 nM.
For the sequence “AAACAUGUCCGAGGAUAUCUGGAAAUAUUUCCAAGAGAAGGCGGACAUGAGGAUCACCCAUGUCUCUCCUCAUCAAAUCCAAGU”, the “apparent Kd” value amounted to 9.36 nM under setting [1] and 73.3 nM under setting [2].
